In ChEMBL document CHEMBL1124374, “Enkephalinase inhibitors. 1. 2,4-Dibenzylglutaric acid derivatives” (J Med Chem, 1989):
Activity calls are given as the source filed them.

Legend:
Neprilysin [1] = target: T1, Neprilysin (Rattus norvegicus, UniProt P07861); experiment: Inhibition of enkephalinase activity in synaptic membranes prepared from rat striatum; type: cell membranes
T1 sequence (P07861 whole entry): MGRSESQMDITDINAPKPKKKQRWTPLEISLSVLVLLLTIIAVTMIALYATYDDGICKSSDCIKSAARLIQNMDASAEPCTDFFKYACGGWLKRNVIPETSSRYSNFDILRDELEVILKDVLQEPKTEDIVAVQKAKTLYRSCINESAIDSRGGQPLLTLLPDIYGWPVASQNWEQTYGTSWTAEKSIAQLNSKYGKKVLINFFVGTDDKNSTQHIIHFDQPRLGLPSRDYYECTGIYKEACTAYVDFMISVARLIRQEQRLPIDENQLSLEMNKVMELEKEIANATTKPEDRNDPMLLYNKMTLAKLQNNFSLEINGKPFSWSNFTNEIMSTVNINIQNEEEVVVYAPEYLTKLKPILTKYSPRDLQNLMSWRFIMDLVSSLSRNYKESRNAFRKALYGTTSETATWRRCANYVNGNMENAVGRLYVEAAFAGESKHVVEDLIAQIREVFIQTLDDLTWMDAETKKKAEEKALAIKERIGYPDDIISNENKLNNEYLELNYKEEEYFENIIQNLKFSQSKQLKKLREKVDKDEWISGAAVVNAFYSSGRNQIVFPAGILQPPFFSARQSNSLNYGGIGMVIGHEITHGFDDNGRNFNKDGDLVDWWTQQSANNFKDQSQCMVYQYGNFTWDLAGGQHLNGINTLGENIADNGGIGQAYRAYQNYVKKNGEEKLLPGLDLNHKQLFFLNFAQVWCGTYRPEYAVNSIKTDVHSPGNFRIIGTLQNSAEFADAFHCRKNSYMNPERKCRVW

Mus musculus [2] = experiment: Tail-flick latency observed in CF-1 mice after the administration (30 mg/kg) followed by icv administration of DAEM ([D-Ala2,Met5]enkephalin); type: functional
How it was run: (§1)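 Male CF-1 mice (20–22 g) given test agent or vehicle sc, followed immediately by icv DAEM (1 μg) or vehicle. Tail-flick latency measured 30 min later, cutoff 10 s, n = 10.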

Mus musculus [3] = experiment: Hot-plate jump-latency activity in mouse 15 minutes after subcutaneous administration; type: functional; conditions: sc, 0.25 h, read-out: MED
How it was run: (§2)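 Male CF1 mice (18–23 g) dosed icv or sc; 15 min later placed singly on a copper hot plate held at 55 °C. Latency to jump recorded, cutoff 240 s. MED = minimum effective dose. ED200 = dose doubling jump latency.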

Neprilysin [4] = target: T2, Neprilysin (Oryctolagus cuniculus, UniProt P08049); experiment: (§3) Inhibition of enkephalinase activity in membranes prepared from rabbit
T2 sequence (P08049 whole entry): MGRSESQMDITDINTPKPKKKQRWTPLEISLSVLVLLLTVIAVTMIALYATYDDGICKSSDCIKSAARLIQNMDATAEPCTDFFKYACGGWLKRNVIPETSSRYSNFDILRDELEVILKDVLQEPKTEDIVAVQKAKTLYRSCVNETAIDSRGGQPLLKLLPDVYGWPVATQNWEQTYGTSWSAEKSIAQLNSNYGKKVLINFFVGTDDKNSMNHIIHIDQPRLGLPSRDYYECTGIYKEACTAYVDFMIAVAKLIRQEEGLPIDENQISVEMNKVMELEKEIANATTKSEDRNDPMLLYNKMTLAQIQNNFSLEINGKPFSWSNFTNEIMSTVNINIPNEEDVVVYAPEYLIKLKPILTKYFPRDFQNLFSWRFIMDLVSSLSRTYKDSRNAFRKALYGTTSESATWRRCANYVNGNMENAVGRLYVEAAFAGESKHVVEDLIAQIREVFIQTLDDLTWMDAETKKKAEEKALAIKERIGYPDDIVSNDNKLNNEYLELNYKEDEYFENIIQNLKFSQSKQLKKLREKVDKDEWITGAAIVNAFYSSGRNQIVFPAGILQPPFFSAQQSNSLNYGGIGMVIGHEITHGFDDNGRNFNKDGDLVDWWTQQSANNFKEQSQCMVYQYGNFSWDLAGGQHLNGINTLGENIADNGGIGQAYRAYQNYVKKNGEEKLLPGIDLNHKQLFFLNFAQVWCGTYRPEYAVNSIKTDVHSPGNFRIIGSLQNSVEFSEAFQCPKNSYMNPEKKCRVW

Mus musculus [5] = experiment: Antinociceptive effect was determined by mouse hot plate assay after sc administration of the compound; type: functional; how it was run: as §2
Mus musculus [6] = experiment: Doubling of hotplate jump-latency activity in mouse after intra cerebro ventricular administration of the compound; type: functional; how it was run: as §2
Mus musculus [7] = experiment: Tail-flick latency observed in CF-1 mice after the administration (30 mg/kg) followed by icv administration of DAEM ([D-Ala2,Met5]enkephalin); IA is Inactive; type: functional, organism-based; how it was run: as §1
Neprilysin [8] = target: T2, Neprilysin; experiment: as §3; remark: listed apart in the source
How it was run: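 Rabbit protease 24.11 (15 ng protein) incubated 10 min at 37 °C with [Tyr-3H]Leu-enkephalin plus unlabeled Leu-enkephalin (1 μM final) in 50 mM Tris-HCl, pH 6.5. Stopped with TFA. Tyr-Gly-Gly product separated from substrate by C4 reverse-phase HPLC (isocratic, 0.09% TFA/acetonitrile). Fractions counted by scintillation.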

[9] = target: T3, Aminopeptidase N (Sus scrofa) (UniProt P15145); experiment: Inhibition of aminopeptidase; IA is inactive
T3 sequence (whole entry): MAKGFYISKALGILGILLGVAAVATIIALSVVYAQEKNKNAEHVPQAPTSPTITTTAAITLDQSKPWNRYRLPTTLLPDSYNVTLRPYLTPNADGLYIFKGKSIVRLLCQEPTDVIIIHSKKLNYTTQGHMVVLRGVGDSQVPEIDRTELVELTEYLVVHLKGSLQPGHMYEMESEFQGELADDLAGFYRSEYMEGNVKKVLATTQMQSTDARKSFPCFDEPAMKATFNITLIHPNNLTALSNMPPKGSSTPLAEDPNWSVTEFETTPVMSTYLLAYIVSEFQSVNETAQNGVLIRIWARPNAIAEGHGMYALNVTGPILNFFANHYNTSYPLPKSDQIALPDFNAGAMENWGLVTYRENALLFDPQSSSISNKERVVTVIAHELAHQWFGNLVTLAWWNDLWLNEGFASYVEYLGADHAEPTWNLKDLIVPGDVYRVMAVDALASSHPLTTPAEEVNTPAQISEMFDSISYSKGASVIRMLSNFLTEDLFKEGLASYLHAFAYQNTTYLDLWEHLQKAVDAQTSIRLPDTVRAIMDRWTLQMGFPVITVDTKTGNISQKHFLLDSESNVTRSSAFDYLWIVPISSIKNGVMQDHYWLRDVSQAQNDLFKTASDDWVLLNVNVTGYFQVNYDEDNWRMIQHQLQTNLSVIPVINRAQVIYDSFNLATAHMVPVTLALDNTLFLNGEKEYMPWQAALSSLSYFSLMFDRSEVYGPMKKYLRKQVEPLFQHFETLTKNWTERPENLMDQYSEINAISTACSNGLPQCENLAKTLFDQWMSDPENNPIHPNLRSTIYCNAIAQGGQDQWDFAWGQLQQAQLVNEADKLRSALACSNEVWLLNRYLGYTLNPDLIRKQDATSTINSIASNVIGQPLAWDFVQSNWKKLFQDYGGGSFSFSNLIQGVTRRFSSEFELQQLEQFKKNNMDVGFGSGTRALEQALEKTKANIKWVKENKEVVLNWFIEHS
How it was run: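 Kidney cortex membranes (75 μg protein) incubated 15 min at 37 °C in 50 mM Tris, pH 7.4, with 0.8 mM L-leucine p-nitroanilide (final). Reaction stopped with TCA, tubes centrifuged, p-nitroaniline read as OD at 410 nm.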

Mus musculus [10] = experiment: Stretching activity in male CF-1 mice, after the intra peritoneal administration of acetic acid and subcutaneous administration of compound; type: functional
How it was run: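 Male CF-1 mice (18–22 g), twelve per dose of agent or vehicle, dosed sc 15 min before ip 3% aqueous acetic acid at 10 mL/kg. Five minutes after irritant, stretching episodes counted over 10 min. ED50 derived from these counts.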

Mus musculus [11] = experiment: Doubling of hotplate jump-latency activity in mouse after subcutaneous administration is determined; type: functional; how it was run: as §2
[12] = target: Mu-type opioid receptor (Mus musculus) (UniProt P42866); experiment: Ability to displace tritium-labeled naloxone at opioid receptor, at 10 uM concentration
Opioid receptor = experiment: Ability to displace tritium-labeled naloxone at opiate receptors, at 10 uM concentration

Sequence of Mu-type opioid receptor (Mus musculus) (P42866 whole entry): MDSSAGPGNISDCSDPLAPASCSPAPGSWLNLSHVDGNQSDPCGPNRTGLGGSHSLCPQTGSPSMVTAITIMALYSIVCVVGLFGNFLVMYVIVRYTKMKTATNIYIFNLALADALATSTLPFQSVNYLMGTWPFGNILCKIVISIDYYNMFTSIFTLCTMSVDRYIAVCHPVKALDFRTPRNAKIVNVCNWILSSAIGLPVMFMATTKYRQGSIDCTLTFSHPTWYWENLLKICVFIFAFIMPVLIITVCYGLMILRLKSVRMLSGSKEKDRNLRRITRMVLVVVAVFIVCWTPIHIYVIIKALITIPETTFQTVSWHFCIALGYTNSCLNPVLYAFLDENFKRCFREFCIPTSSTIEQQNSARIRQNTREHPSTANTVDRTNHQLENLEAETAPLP

Compound | IC50 (Neprilysin [1]) | other results
O=C(O)C(COCc1ccccc1)NC(=O)[C@H](Cc1ccccc1)C[C@@H](Cc1ccccc1)C(=O)O (stereo partly specified) | 6 nM | –
O=C(O)C(Cc1ccccc1)NC(=O)[C@H](Cc1ccccc1)C[C@@H](Cc1ccccc1)C(=O)O (stereo partly specified) | 29 nM | –
O=C(O)C(CSCc1ccccc1)NC(=O)[C@H](Cc1ccccc1)C[C@@H](Cc1ccccc1)C(=O)O (stereo partly specified) | 4 nM | –
CC1(C)O[C@H]2[C@H](COC(=O)CCNC(=O)[C@H](Cc3ccccc3)C[C@@H](Cc3ccccc3)C(=O)O)OC(=O)[C@H]2O1 | – | Reaction time (Mus musculus [2]): 9.8 s; minimal effective dose (Mus musculus [3]): > 30 mg/kg
O=C(O)C(Cc1c[nH]c2ccccc12)NC(=O)[C@H](Cc1ccccc1)C[C@@H](Cc1ccccc1)C(=O)O (stereo partly specified) | 74 nM | –
O=C(O)CCCNC(=O)C(Cc1ccccc1)CC(Cc1ccccc1)C(=O)O (stereo unspecified) | – | IC50 (Neprilysin [4]): 57 nM
CC1(C)O[C@@H]2O[C@@H](COC(=O)CCNC(=O)[C@H](Cc3ccccc3)C[C@@H](Cc3ccccc3)C(=O)[O-])[C@H]3OC(C)(C)O[C@H]3[C@@H]2O1.[Na+] | – | Reaction time (Mus musculus [2]): 8.1 s; minimal effective dose (Mus musculus [3]): > 30 mg/kg
N#CCCNC(=O)C(Cc1ccccc1)CC(Cc1ccccc1)C(=O)O (stereo unspecified) | > 1000 nM | –
O=C([O-])[C@H](Cc1ccccc1)C[C@@H](Cc1ccccc1)C(=O)NCc1ccc(O)c(O)c1.[Na+] | 20 nM | ED200 (Mus musculus [5]): >100 mg/kg
O=C(O)c1cccc(NC(=O)[C@@H](Cc2ccccc2)C[C@H](Cc2ccccc2)C(=O)O)c1 | 90 nM | –
O=C(O)CCC(=O)NC(Cc1ccccc1)CC(Cc1ccccc1)C(=O)O (stereo unspecified) | 9 nM | –
O=C(O)c1ccc(NC(=O)[C@@H](Cc2ccccc2)C[C@H](Cc2ccccc2)C(=O)O)cc1 | 800 nM | –
CCOC(=O)C(Cc1ccccc1)CC(Cc1ccccc1)C(=O)NCCC(=O)O (stereo unspecified) | > 1000 nM | ED200 (Mus musculus [6]): 16 µg; minimal effective dose (Mus musculus [3]): > 100 mg/kg; Reaction time (Mus musculus [7]): inactive
O=C(O)CCCC(=O)NC(Cc1ccccc1)CC(Cc1ccccc1)C(=O)O (stereo unspecified) | – | IC50 (Neprilysin [4]): 12 nM
O=C(O)CCNC(=O)C(Cc1ccccc1)CC(Cc1ccccc1)C(=O)O (stereo unspecified) | 18 nM | –
O=C(O)CNC(=O)[C@H](Cc1ccccc1)C[C@@H](Cc1ccccc1)C(=O)O | 4 nM | –

Compound | IC50 (Neprilysin [1]) | other results
O=C(O)c1cc(NC(=O)[C@H](Cc2ccccc2)C[C@@H](Cc2ccccc2)C(=O)O)ccc1O | 38 nM | –
O=C(O)CCNC(=O)C(CC1CCCCC1)CC(CC1CCCCC1)C(=O)O (stereo unspecified) | 1000 nM | –
O=C(O)c1ccccc1NC(=O)C(Cc1ccccc1)CC(Cc1ccccc1)C(=O)O (stereo unspecified) | 1000 nM | –
O=C(O)CC(=O)NC(Cc1ccccc1)CC(Cc1ccccc1)C(=O)O (stereo unspecified) | – | IC50 (Neprilysin [4]): 62 nM
CC(C)C[C@H](NP(=O)(O)O[C@@H]1O[C@@H](C)[C@H](O)[C@@H](O)[C@H]1O)C(=O)N[C@@H](Cc1c[nH]c2ccccc12)C(=O)O [PHOSPHORAMIDON] | 0.6 nM | IC50 (Neprilysin [4]): 0.4 nM
CC(C)CC(NC(=O)[C@H](Cc1ccccc1)C[C@@H](Cc1ccccc1)C(=O)O)C(=O)O (stereo partly specified) | 40 nM | –
O=C(O)CCCNC(=O)[C@H](Cc1ccccc1)C[C@@H](Cc1ccccc1)C(=O)O | – | IC50 (Neprilysin [8]): 1.4 nM
O=C(O)CCNC(=O)C(CCc1ccccc1)CC(CCc1ccccc1)C(=O)O (stereo unspecified) | 1000 nM | –
O=C(O)CCNC(=O)[C@H](Cc1ccccc1)C[C@@H](Cc1ccccc1)C(=O)OC1OC(=O)c2ccccc21 (stereo partly specified) | – | minimal effective dose (Mus musculus [3]): 30 mg/kg
O=C(O)CCC(=O)NC(Cc1ccccc1)C[C@@H](Cc1ccccc1)C(=O)O (stereo partly specified) | – | IC50 (Neprilysin [4]): 2 nM
COc1cc(CNC(=O)C(CS)Cc2ccccc2)ccc1O (stereo unspecified) | – | inhibition [9]: inactive; IC50 (Neprilysin [8]): 9 nM; ED50 (Mus musculus [10]; sc): 5.5 mg/kg; ED200 (Mus musculus [11]): 6 mg/kg; inhibition [12]: 30%
O=C(O)Cc1ccccc1NC(=O)[C@H](Cc1ccccc1)C[C@@H](Cc1ccccc1)C(=O)O | 25 nM | –
O=C(NCc1ccc(O)c(O)c1)C(CS)Cc1ccccc1 (stereo unspecified) | 12 nM | ED50 (Mus musculus [10]): 5 mg/kg; ED200 (Mus musculus [11]): 15 mg/kg; inhibition (Opioid receptor): 15%
O=C(O)CCNC(=O)[C@@H](Cc1ccccc1)C[C@H](Cc1ccccc1)C(=O)O | > 1000 nM | –
O=C(O)C(CCc1ccccc1)NC(=O)[C@H](Cc1ccccc1)C[C@@H](Cc1ccccc1)C(=O)O (stereo partly specified) | 5 nM | –
O=C(O)C(Cc1ccccc1)CC(Cc1ccccc1)C(=O)NCCCO (stereo unspecified) | 1000 nM | –
